Bioassay records from PubChem BioAssay.
APP 5'UTR act: activates APP 5'UTR luciferase reporter; activation, % at 2 µM; actives 1% (n = 190,000); SH-SY5Y APP 5'UTR luciferase reporter, luminescence; zero percent = DMSO vehicle wells;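 active means activation above a set limit, based on mean plus 3 SD of controls, cut at about 140% in these data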
FLuc act counter: affects firefly luciferase, flagging false hits in luciferase stimulation screens; P08659; ATPlite luciferase biochemical, luminescence, 10 min; 0 = ATP-free wells, 1 = DMSO control; activation factor at 10 µM; 200,000 tested, under 10 active;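 active means luciferase activation factor, scaled between plate controls, of at least 2 with compound at 10 µM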
Target sequence (P08659 whole entry, looked up): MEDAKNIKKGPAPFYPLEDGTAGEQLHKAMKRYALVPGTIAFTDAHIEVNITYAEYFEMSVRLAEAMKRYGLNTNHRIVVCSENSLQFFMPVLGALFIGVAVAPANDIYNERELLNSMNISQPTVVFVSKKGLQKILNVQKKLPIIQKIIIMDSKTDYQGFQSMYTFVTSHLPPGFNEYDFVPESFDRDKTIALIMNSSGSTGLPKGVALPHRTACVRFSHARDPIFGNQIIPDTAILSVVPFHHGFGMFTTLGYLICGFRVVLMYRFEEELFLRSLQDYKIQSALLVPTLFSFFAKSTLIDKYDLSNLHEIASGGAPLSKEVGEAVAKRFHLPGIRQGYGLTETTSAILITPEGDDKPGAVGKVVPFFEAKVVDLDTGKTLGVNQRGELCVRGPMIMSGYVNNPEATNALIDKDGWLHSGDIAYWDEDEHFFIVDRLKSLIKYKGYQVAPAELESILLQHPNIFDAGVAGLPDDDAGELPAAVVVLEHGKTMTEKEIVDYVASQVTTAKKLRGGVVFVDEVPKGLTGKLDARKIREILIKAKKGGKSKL
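assay system = Luciferase/luciferin detection reagent, cell-free biochemical luciferase assay | also added = ATP substrate | times = 10 min post-reagent at room temperature | measured by = luminescence from luciferase reaction | measure = luciferase activation, seen as luminescence increase over controls | benchmarks = low control with PBS replacing ATP, high control enzyme plus ATP without compound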
FLuc inhib CS: inhibits firefly luciferase, flagging false hits in luciferase inhibition screens; actives 1.5% (n = 200,000); ATPLite firefly luciferase biochemical luminescence, 10 min; inhibition, % at 10 µM; P08659;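 active means inhibition above about 50% when tested at 10 µM, limit read from the data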
STAT1 act: STAT1 signaling activation | NIH 3T3 STAT1-luciferase reporter, IFN-gamma, luminescence; 100% = IFN-gamma alone, no compound | activation (% of control), % at 5.5 µM | actives 2.6% (n = 200,000);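 active means activation above the screen-wide mean activation plus 3 SD, cut at about 130% in these data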
NF-kB expr up: NF-kB expression increase, human neuronal cells; NF-kB reporter expression; stronger effect = higher value; fold change at 12.5 µM; actives 1.6% (n = 190,000); AID 1239; in the data active means fold change above about 3.3
A number is an active result; - = inactive; . = no result given. Compounds with a hit are over-represented: about 4.1% of the library has one in this group of screens.

SMILES	APP 5'UTR act	FLuc act counter	FLuc inhib CS	STAT1 act	NF-kB expr up
COc1cc(/C=C/CN2CCN(Cc3ccc(C)o3)C(CCO)C2)ccc1O (stereo not drawn)	-	-	-	-	-
CCCCOc1ccccc1C1NC(=O)NC(C)=C1C(=O)OCCOC (stereo not drawn)	-	.	.	-	.
CCc1ccc(NC(=O)c2c(Cl)nc(C)c(Cl)c2C)cc1	-	-	-	-	-
Cc1ccccc1Nc1c(-c2ccc(N3CCOCC3)cc2)nc2ncccn12	-	-	59.0	-	-
CCCc1cc(=O)[nH]c(SCC(=O)c2cc(C)n(C(C)COC)c2C)n1 (stereo not drawn)	-	.	.	-	-
Fc1ccc(NC(=S)N2CCN(c3ncccn3)CC2)cc1	-	-	-	-	-
CC(=O)Nc1ccc(C(=O)Nc2nc(-c3ccccn3)cs2)cc1	-	-	-	-	-
c1ccc2c(c1)nnn2-c1ncnc2sccc12	-	-	-	133.5	-
CCC(C)NC(=O)C1CCCN(C(=O)Nc2ccc(F)cc2)C1 (stereo not drawn)	-	-	-	-	-
CC(C)(C)C(=O)Nc1ccc(-c2cn3ccsc3n2)cc1	158	-	96	-	3.3
COc1cc(/C=C/c2ccc3cccc([N+](=O)[O-])c3n2)ccc1OCC(=O)O	-	-	58	-	-
CCN1CCN(Cc2nc3c(c(=O)n(C)c(=O)n3C)n2Cc2ccccc2Cl)CC1	-	-	-	-	-
Cc1ccc(OCc2nn3c(-c4n[nH]c5c4CCC5)nnc3s2)cc1	.	-	-	.	.
O=C1N=C(N2CCOCC2)S/C1=C1\C(=O)N(Cc2ccccc2)c2ccccc21	380	-	-	-	-
Cc1ccsc1C(=O)NNC(=O)C1CC=CCC1C(=O)O (stereo not drawn)	-	-	-	143.5	-
Cc1ccc(NC(=O)N/C=C/c2ccco2)c(C)c1	-	-	-	-	5.2
CCc1cc(C(=O)NNC(=S)NCc2ccccc2)cs1	-	-	-	-	-
Cc1c(-c2ccccc2)n[nH]c1C(=O)NN	-	-	-	-	-
CN1CCN(c2nc(-c3cccs3)cs2)CC1	-	-	-	-	-
COc1ccc(NC(=O)Nc2ccc(OC)cc2)cc1	-	-	-	-	-
CCOC(=O)Cc1csc(NC(=S)NC(=O)c2ccc(C)cc2)n1	-	-	80	-	-
Cc1c(Cl)cccc1NC(=S)NCCc1ccc(C(F)(F)F)cc1	-	-	-	-	-
CNC(=S)N1CCC(NC(=O)C(Cc2ccccc2)NC(C)=O)CC1 (stereo not drawn)	-	-	-	-	-
CN1/C(=C/C(=O)c2cccs2)Sc2ccccc21	-	-	77	140	5.3
Cc1ccc(N/C=C/C(=O)c2cccs2)cc1	214	-	97	-	-
SMILES	APP 5'UTR act	FLuc act counter	FLuc inhib CS	STAT1 act	NF-kB expr up
CCn1c(/N=C/c2c[nH]c3ccccc23)nc2ccccc21	-	-	57	-	-
COc1ccc(NC(=S)NC(=O)c2ccc(Br)o2)cc1	-	-	-	147	-
Cc1ccc(C(=O)c2ccc(C)cc2)cc1	-	-	-	-	-
COc1ccc(NC(=O)Nc2ccc3nccnc3c2)cc1	-	-	57	130	-
COCc1nnc(NC(=O)c2ccc(OC)cc2OC)s1	-	-	56	-	4.4
C/C(CC(=O)NCc1ccco1)=N\NC(=O)COc1ccc(C)cc1	-	-	-	-	-
CCCCN1CCc2c([nH]c3ccc(C)cc23)C1=O	-	-	-	151	-
CC1CCCCC1NC(=O)COC(=O)CNC(=O)c1cccc(F)c1 (stereo not drawn)	-	-	-	-	-
Fc1ccccc1N1CCN(c2ncnc3[nH]ncc23)CC1	-	-	-	-	3.55
O=C(Nc1ccc(F)cc1)/C(Cl)=C/c1ccccc1	188	-	-	150	7.3
CN1CCc2nc(SCCOc3ccccc3)c(C#N)cc2C1	-	-	-	-	-
Cc1cc2nc3c(c(=O)n2[nH]1)CCCC3	-	-	-	-	-
Cc1nc2ccccc2nc1N1CCC(C)CC1	-	-	-	-	-
NC(=S)N/N=C/c1ccccc1OCCSc1ccc(Cl)cc1	-	-	-	-	-
O=C(Nc1sc2c(c1C(=O)O)CCCCC2)c1ccco1	-	-	74	-	-
COC(=O)N/N=C/c1cn(Cc2c(Cl)cccc2Cl)c2ccccc12	-	-	-	-	-
